Results taken from ChEMBL document CHEMBL3399918, “In vitro radical scavenging and cytotoxic activities of novel hybrid selenocarbamates” (Bioorg Med Chem, 2015).

Tests used:
[1] = test system: MCF7; assay: Cytotoxicity against human MCF7 cells after 72 hrs by MTT assay; assay type: functional; settings: MCF7, 72 h; for CC50: read-out: LC50 (the source's name)
In short: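 MCF-7 cells grown in EMEM with 10% foetal calf serum, 2 mM L-glutamine, 100 units/mL penicillin, 100 µg/mL streptomycin. Exposed to five concentrations between 0.01 and 100 μM for 72 h, 37 °C, humidified 5% CO2; MTT read-out. GI50, TGI, LC50 relative to untreated controls; ≥3 independent experiments in quadruplicate.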

[2] = test system: HT-29; assay: Cytotoxicity against human HT-29 cells after 72 hrs by MTT assay; assay type: functional; settings: HT-29, 72 h
In short: (§1)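 CCRF-CEM, HT-29, PC-3 and HTB-54 cells grown in RPMI 1640 with 10% foetal calf serum, 2 mM L-glutamine, penicillin/streptomycin, 10 mM HEPES (pH 7.4). Five concentrations, 0.01–100 μM, 72 h at 37 °C, 5% CO2; MTT read-out. GI50, TGI and LC50 versus untreated controls; at least 3 independent experiments in quadruplicate.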

[3] = test system: CCRF-CEM; assay: Cytotoxicity against human CCRF-CEM cells after 72 hrs by MTT assay; assay type: functional; in short: as §1
[4] = Cytotoxicity against human PC3 cells after 72 hrs by MTT assay; assay type: functional; settings: PC-3, 72 h; in short: as §1
[5] = Cytotoxicity against human HTB-54 cells after 72 hrs by MTT assay; assay type: functional; settings: HTB-54, 72 h; for CC50: read-out: LC50 (the source's name); in short: as §1
[6] = Cytotoxicity against human 184B5 cells after 72 hrs by MTT assay; assay type: cell-based; settings: for GI50 at 72 h: 184B5 cells; for LC50 / TGI: 184b5, 72 h
In short: (§2)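 Non-malignant lines: 184B5 (normal breast) in Hams F-12/DMEM (50:50) with published supplements; BEAS-2B (bronchial epithelium) in Hams F-12/DMEM (50:50) with 10% foetal calf serum, 2 mM L-glutamine, penicillin/streptomycin. Compounds at five concentrations, 0.01–100 μM, 72 h, 37 °C, 5% CO2; MTT read-out. GI50, TGI, LC50 relative to untreated controls; ≥3 independent experiments in quadruplicate.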

[7] = Cytotoxicity against human BEAS2B cells after 72 hrs by MTT assay; assay type: cell-based, BEAS-2B; settings: for GI50 at 72 h: BEAS2B cells; for LC50 / TGI: beas-2b, 72 h; in short: as §2
[8] = Antioxidant activity assessed as ABTS radical scavenging activity by measuring Trolox equivalent antioxidant capacity after 6 mins; assay type: physicochemical; settings: 0.1 h
In short: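 ABTS dissolved in deionized water at 1 mg/mL, oxidised to radical cation with potassium persulfate (2.45 mM final), kept overnight at room temperature in dark, then diluted with 50% ethanol to A741 = 0.700 ± 0.02. Compound (1 mg/mL ethanol stock) added 1:10 (0.1 mg/mL); A741 decrease read after 6 min against 50% ethanol blank. Trolox positive control; quadruplicate; TEAC from calibration curve.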

COc1cc([C@@H]2c3cc4c(cc3[C@@H](O[C@@H]3O[C@@H]5CO[C@@H](C)O[C@H]5[C@H](O)[C@H]3O)[C@H]3COC(=O)[C@H]23)OCO4)cc(OC)c1O [ETOPOSIDE]
GI50 [1]: 19.9 µM
TGI [1]: > 100 µM
CC50 [1]: > 100 µM
GI50 [2]: 31.6 µM
TGI [2]: > 100 µM
GI50 [3]: 1.6 µM
TGI [3]: 50.5 µM
GI50 [4]: 0.6 µM
TGI [4]: 4 µM

N#C[Se]c1ccc(NC(=O)OCc2ccc([N+](=O)[O-])cc2)cc1
GI50 [1]: 11.8 µM
TGI [1]: 40.7 µM
CC50 [1]: 69.5 µM
GI50 [2]: 22.4 µM
LC50 [2]: 71.9 µM
TGI [2]: 47.1 µM
GI50 [3]: 9.3 µM
LC50 [3]: 68.8 µM
TGI [3]: 38.3 µM
GI50 [4]: 9 µM
LC50 (concentration causing 50% net cell kill) [4]: 67.6 µM
TGI [4]: 36.5 µM
GI50 [5]: 22.9 µM
TGI [5]: 47.6 µM
CC50 [5]: 72.4 µM
GI50 at 72 h [6]: 6 µM
LC50 [6]: 58.5 µM
TGI [6]: 18 µM
GI50 at 72 h [7]: 7.7 µM
LC50 [7]: 65.8 µM
TGI [7]: 32.8 µM
Activity [8]: 9.66 µg/µL

N#C[Se]c1ccc(NC(=O)OCC2=Cc3ccccc3S2(=O)=O)cc1
GI50 [1]: 8.3 µM
TGI [1]: 34.9 µM
CC50 [1]: 66.1 µM
GI50 [2]: 26.1 µM
LC50 [2]: 74.3 µM
TGI [2]: 50.2 µM
GI50 [3]: 3.3 µM
LC50 [3]: 8.9 µM
TGI [3]: 6.1 µM
GI50 [4]: 6.3 µM
LC50 (concentration causing 50% net cell kill) [4]: 59.8 µM
TGI [4]: 21.3 µM
GI50 [5]: 6.8 µM
TGI [5]: 26.9 µM
CC50 [5]: 62.7 µM
GI50 at 72 h [6]: 5.3 µM
LC50 [6]: 59.7 µM
TGI [6]: 19.2 µM
GI50 at 72 h [7]: 7.7 µM
LC50 [7]: 64.3 µM
TGI [7]: 29 µM
Activity [8]: 1.92 µg/µL

O=C(Nc1ccc([Se][Se]c2ccc(NC(=O)Oc3ccc(F)cc3)cc2)cc1)Oc1ccc(F)cc1
GI50 [1]: 8 µM
TGI [1]: 33.7 µM
CC50 [1]: 64.3 µM
GI50 [2]: 18.5 µM
LC50 [2]: 85.3 µM
TGI [2]: 51.9 µM
GI50 [3]: 8.7 µM
LC50 [3]: 68.8 µM
TGI [3]: 37.6 µM
GI50 [4]: 4.9 µM
LC50 (concentration causing 50% net cell kill) [4]: 64.5 µM
TGI [4]: 31.3 µM
GI50 [5]: 26.7 µM
TGI [5]: 51.8 µM
CC50 [5]: 77 µM
GI50 at 72 h [6]: 3.7 µM
LC50 [6]: 47.8 µM
TGI [6]: 8.6 µM
GI50 at 72 h [7]: 0.7 µM
LC50 [7]: 61.8 µM
TGI [7]: 23.5 µM

O=C(Nc1ccc([Se][Se]c2ccc(NC(=O)OCc3ccc([N+](=O)[O-])cc3)cc2)cc1)OCc1ccc([N+](=O)[O-])cc1
GI50 [1]: 20.6 µM
TGI [1]: 52.8 µM
CC50 [1]: 85 µM
GI50 [2]: 16.7 µM
LC50 [2]: 75.9 µM
TGI [2]: 46.3 µM
GI50 [3]: 8.6 µM
LC50 [3]: 68.1 µM
TGI [3]: 36.5 µM
GI50 [4]: 6.4 µM
LC50 (concentration causing 50% net cell kill) [4]: 69.2 µM
TGI [4]: 27.1 µM
GI50 [5]: 31.8 µM
TGI [5]: 55.6 µM
CC50 [5]: 79.4 µM
GI50 at 72 h [6]: 6 µM
LC50 [6]: 56.5 µM
TGI [6]: 13.8 µM
GI50 at 72 h [7]: 6.3 µM
LC50 [7]: 61.6 µM
TGI [7]: 22.5 µM

CCCOC(=O)Nc1ccc([Se]C#N)cc1
GI50 [1]: 8 µM
TGI [1]: 34.4 µM
CC50 [1]: 67.5 µM
GI50 [2]: 28.4 µM
LC50 [2]: 75.4 µM
TGI [2]: 51.9 µM
GI50 [3]: 9.3 µM
LC50 [3]: 68.8 µM
TGI [3]: 38.4 µM
GI50 [4]: 21.1 µM
LC50 (concentration causing 50% net cell kill) [4]: 73.8 µM
TGI [4]: 47.4 µM
GI50 [5]: 28.9 µM
TGI [5]: 51.9 µM
CC50 [5]: 74.9 µM
GI50 at 72 h [6]: 3.7 µM
LC50 [6]: 50.9 µM
TGI [6]: 9.1 µM
GI50 at 72 h [7]: 19.2 µM
LC50 [7]: 73.5 µM
TGI [7]: 46.3 µM
Activity [8]: 6.27 µg/µL

O=C(Nc1ccc([Se][Se]c2ccc(NC(=O)Oc3ccc(Cl)cc3)cc2)cc1)Oc1ccc(Cl)cc1
GI50 [1]: 12.4 µM
TGI [1]: 46 µM
CC50 [1]: 79.6 µM
GI50 [2]: 9.9 µM
LC50 [2]: 76.9 µM
TGI [2]: 43.4 µM
GI50 [3]: 10.8 µM
LC50 [3]: 76 µM
TGI [3]: 43.4 µM
GI50 [4]: 1 µM
LC50 (concentration causing 50% net cell kill) [4]: 82.6 µM
TGI [4]: 28.1 µM
GI50 [5]: 28.6 µM
TGI [5]: 60.8 µM
CC50 [5]: 93 µM
GI50 at 72 h [6]: 2.5 µM
LC50 [6]: 52.6 µM
TGI [6]: 8.9 µM
GI50 at 72 h [7]: 0.1 µM
LC50 [7]: 64.7 µM
TGI [7]: 26.6 µM

C=CCOC(=O)Nc1ccc([Se]C#N)cc1
GI50 [1]: 15 µM
TGI [1]: 43.1 µM
CC50 [1]: 71.2 µM
GI50 [2]: 24.5 µM
LC50 [2]: 72.8 µM
TGI [2]: 48.6 µM
GI50 [3]: 9.2 µM
LC50 [3]: 68.6 µM
TGI [3]: 38.1 µM
GI50 [4]: 17.6 µM
LC50 (concentration causing 50% net cell kill) [4]: 71.8 µM
TGI [4]: 44.7 µM
GI50 [5]: 27 µM
TGI [5]: 50.1 µM
CC50 [5]: 73.3 µM
GI50 at 72 h [6]: 5 µM
LC50 [6]: 53.8 µM
TGI [6]: 9.8 µM
GI50 at 72 h [7]: 21.4 µM
LC50 [7]: 73.5 µM
TGI [7]: 47.4 µM

Cc1ccc(OC(=O)Nc2ccc([Se]C#N)cc2)cc1
GI50 [1]: 9.9 µM
TGI [1]: 39.9 µM
CC50 [1]: 69.8 µM
GI50 [2]: 8.8 µM
LC50 [2]: 68.7 µM
TGI [2]: 38.8 µM
GI50 [3]: 17.4 µM
LC50 [3]: 72 µM
TGI [3]: 44.7 µM
GI50 [4]: 7.6 µM
LC50 (concentration causing 50% net cell kill) [4]: 65.1 µM
TGI [4]: 32.3 µM
GI50 [5]: 17.3 µM
TGI [5]: 44.2 µM
CC50 [5]: 71.1 µM
GI50 at 72 h [6]: 4.4 µM
LC50 [6]: 46.9 µM
TGI [6]: 8.7 µM
GI50 at 72 h [7]: 5.6 µM
LC50 [7]: 58.3 µM
TGI [7]: 15.3 µM
